Experimental data: ChEMBL document CHEMBL4665633, “Cereblon versus VHL: Hijacking E3 ligases against each other using PROTACs” (Bioorg Med Chem, 2019)
The source made the active and inactive calls. The calls are words filed in the database; no cut-off is given here.

Columns and labels:
Assay type in all cases: cell-based
[1] = target: T1, Protein cereblon/von Hippel-Lindau disease tumor suppressor (Homo sapiens, UniProt P40337+Q96SW2); assay: Protac activity at VHL/CRBN in HEK293 cells assessed as pVHL19 protein abundance at 1 uM after 1 hr by Western blot analysis relative to DMSO
Method in brief: (§1)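 HEK293 cells (DMEM, 10% FBS, penicillin/streptomycin, L-glutamine; 37 °C, 5% CO2; ≤30 passages) seeded at 1 × 10⁶ per well overnight, then treated with compound at 0.1% v/v final DMSO. Cells were lysed in RIPA with protease inhibitors and benzonase, then clarified. Equal Bradford-quantified protein was immunoblotted for CRBN/VHL. Bands were normalised to β-tubulin and expressed as % of mean 0.1% DMSO vehicle.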

[2] = target: T1, Protein cereblon/von Hippel-Lindau disease tumor suppressor; assay: Protac activity at VHL/CRBN in HEK293 cells assessed as pVHL19 protein abundance at 1 uM after 8 hrs by Western blot analysis relative to DMSO; method in brief: as §1
[3] = target: T1, Protein cereblon/von Hippel-Lindau disease tumor suppressor; assay: Protac activity at VHL/CRBN in HEK293 cells assessed as pVHL19 protein abundance at 1 uM after 12 hrs by Western blot analysis relative to DMSO; method in brief: as §1
[4] = target: T1, Protein cereblon/von Hippel-Lindau disease tumor suppressor; assay: Protac activity at VHL/CRBN in HEK293 cells assessed as pVHL30 protein abundance at 1 uM after 1 hr by Western blot analysis relative to DMSO; method in brief: as §1
[5] = target: T1, Protein cereblon/von Hippel-Lindau disease tumor suppressor; assay: Protac activity at VHL/CRBN in HEK293 cells assessed as pVHL30 protein abundance at 1 uM after 4 hrs by Western blot analysis relative to DMSO; method in brief: as §1
[6] = target: T1, Protein cereblon/von Hippel-Lindau disease tumor suppressor; assay: Protac activity at VHL/CRBN in HEK293 cells assessed as pVHL30 protein abundance at 1 uM after 8 hrs by Western blot analysis relative to DMSO; method in brief: as §1
[7] = target: T1, Protein cereblon/von Hippel-Lindau disease tumor suppressor; assay: Protac activity at VHL/CRBN in HEK293 cells assessed as pVHL30 protein abundance at 1 uM after 24 hrs by Western blot analysis relative to DMSO; method in brief: as §1
[8] = target: T1, Protein cereblon/von Hippel-Lindau disease tumor suppressor; assay: Protac activity at VHL/CRBN in HEK293 cells assessed as CRBN protein abundance at 1 uM after 1 hr by Western blot analysis relative to DMSO; method in brief: as §1
[9] = target: T1, Protein cereblon/von Hippel-Lindau disease tumor suppressor; assay: Protac activity at VHL/CRBN in HEK293 cells assessed as pVHL30 protein abundance at 50 nM after 4 hrs by Western blot analysis relative to DMSO; method in brief: as §1
[10] = target: T1, Protein cereblon/von Hippel-Lindau disease tumor suppressor; assay: Protac activity at VHL/CRBN in HEK293 cells assessed as CRBN protein abundance at 10 nM after 4 hrs by Western blot analysis relative to DMSO; method in brief: as §1
[11] = target: T1, Protein cereblon/von Hippel-Lindau disease tumor suppressor; assay: Protac activity at VHL/CRBN in HEK293 cells assessed as CRBN protein abundance at 50 nM after 4 hrs by Western blot analysis relative to DMSO; method in brief: as §1
[12] = target: T1, Protein cereblon/von Hippel-Lindau disease tumor suppressor; assay: Protac activity at VHL/CRBN in HEK293 cells assessed as CRBN protein abundance at 5000 nM after 4 hrs by Western blot analysis relative to DMSO; method in brief: as §1
[13] = target: T1, Protein cereblon/von Hippel-Lindau disease tumor suppressor; assay: Protac activity at VHL/CRBN in human HeLa cells assessed as pVHL19 protein abundance at 1 uM after 24 hrs by Western blot analysis relative to DMSO
Method in brief: (§2)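 HeLa cells seeded overnight, then exposed to 1 µM compound (0.1% v/v DMSO final) over a time course. Cells were DPBS-washed and RIPA-lysed with protease inhibitors and benzonase; equal protein was loaded. Immunoblots for CRBN and VHL isoforms were quantified against β-tubulin and reported relative to the averaged 0.1% DMSO vehicle.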

[14] = target: T1, Protein cereblon/von Hippel-Lindau disease tumor suppressor; assay: Protac activity at VHL/CRBN in human HeLa cells assessed as CRBN protein abundance at 1 uM after 1 hr by Western blot analysis relative to DMSO
Method in brief: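 HeLa cells (DMEM, 10% FBS, penicillin/streptomycin, L-glutamine; 37 °C, 5% CO2) seeded at 5 × 10⁵ per well overnight, then treated in 0.1% v/v final DMSO. Cells were lysed in RIPA with protease inhibitors and benzonase, and equal protein was run on SDS-PAGE/nitrocellulose blots probed with anti-CRBN. Bands were normalised to β-tubulin and expressed relative to mean 0.1% DMSO vehicle.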

[15] = target: T1, Protein cereblon/von Hippel-Lindau disease tumor suppressor; assay: Protac activity at VHL/CRBN in human HeLa cells assessed as CRBN protein abundance at 1 uM after 12 hrs by Western blot analysis relative to DMSO; method in brief: as §2
[16] = target: T1, Protein cereblon/von Hippel-Lindau disease tumor suppressor; assay: Protac activity at VHL/CRBN in human HeLa cells assessed as CRBN protein abundance at 1 uM after 24 hrs by Western blot analysis relative to DMSO; method in brief: as §2
[17] = target: T1, Protein cereblon/von Hippel-Lindau disease tumor suppressor; assay: Protac activity at VHL/CRBN in human HeLa cells assessed as pVHL19 protein abundance at 100 nM after 4 hrs by Western blot analysis relative to DMSO
Method in brief: (§3)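 HeLa cells (5 × 10⁵, DMEM + 10% FBS, 37 °C, 5% CO₂, ≤30 passages) seeded overnight, then treated 4 h with compound at single or graded concentrations (0.1% v/v DMSO final). RIPA lysates equalised by Bradford; SDS-PAGE and anti-CRBN/anti-VHL immunoblots; bands normalised to β-tubulin and expressed as % of mean DMSO vehicle. DC₅₀ from fit of band intensity versus log[concentration].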

[18] = target: T1, Protein cereblon/von Hippel-Lindau disease tumor suppressor; assay: Protac activity at VHL/CRBN in human HeLa cells assessed as pVHL19 protein abundance at 500 nM after 4 hrs by Western blot analysis relative to DMSO; method in brief: as §3
[19] = target: T1, Protein cereblon/von Hippel-Lindau disease tumor suppressor; assay: Protac activity at VHL/CRBN in human HeLa cells assessed as pVHL30 protein abundance at 5 nM after 4 hrs by Western blot analysis relative to DMSO; method in brief: as §3
[20] = target: T1, Protein cereblon/von Hippel-Lindau disease tumor suppressor; assay: Protac activity at VHL/CRBN in human HeLa cells assessed as pVHL30 protein abundance at 1000 nM after 4 hrs by Western blot analysis relative to DMSO; method in brief: as §3
[21] = target: T1, Protein cereblon/von Hippel-Lindau disease tumor suppressor; assay: Protac activity at VHL/CRBN in human HeLa cells assessed as pVHL30 protein abundance at 5000 nM after 4 hrs by Western blot analysis relative to DMSO; method in brief: as §3
[22] = target: T1, Protein cereblon/von Hippel-Lindau disease tumor suppressor; assay: Protac activity at VHL/CRBN in human HeLa cells assessed as CRBN protein abundance at 50 nM after 4 hrs by Western blot analysis relative to DMSO; method in brief: as §3
[23] = target: T1, Protein cereblon/von Hippel-Lindau disease tumor suppressor; assay: Protac activity at VHL/CRBN in human HeLa cells assessed as CRBN protein abundance at 100 nM after 4 hrs by Western blot analysis relative to DMSO; method in brief: as §3
[24] = target: T1, Protein cereblon/von Hippel-Lindau disease tumor suppressor; assay: Protac activity at VHL/CRBN in human HeLa cells assessed as hook effect at > 1 uM
[25] = target: T1, Protein cereblon/von Hippel-Lindau disease tumor suppressor; assay: Protac activity at VHL/CRBN in human HeLa cells assessed as pVHL19 protein abundance at 10 nM after 4 hrs by Western blot analysis relative to DMSO; method in brief: as §3
[26] = target: T1, Protein cereblon/von Hippel-Lindau disease tumor suppressor; assay: Protac activity at VHL/CRBN in human HeLa cells assessed as pVHL30 protein abundance at 1 uM after 4 hrs by Western blot analysis relative to DMSO; method in brief: as §2
[27] = target: T1, Protein cereblon/von Hippel-Lindau disease tumor suppressor; assay: Protac activity at VHL/CRBN in human HeLa cells assessed as induction of VHL degradation at 1 uM after 4 hrs by Western blot analysis; method in brief: as §3
[28] = target: T1, Protein cereblon/von Hippel-Lindau disease tumor suppressor; assay: Protac activity at VHL/CRBN in HEK293 cells assessed as induction of VHL degradation at 1 uM after 1 to 24 hrs by Western blot analysis; conditions: time hrs 1-24

T1 sequence (P40337 whole entry, looked up): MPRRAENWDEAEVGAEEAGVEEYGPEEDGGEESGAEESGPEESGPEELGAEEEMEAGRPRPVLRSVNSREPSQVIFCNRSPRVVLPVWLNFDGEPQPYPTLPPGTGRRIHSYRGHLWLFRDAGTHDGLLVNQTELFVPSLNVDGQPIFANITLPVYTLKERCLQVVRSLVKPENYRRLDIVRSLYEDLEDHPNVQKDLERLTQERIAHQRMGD
T1 sequence (Q96SW2 whole entry, looked up): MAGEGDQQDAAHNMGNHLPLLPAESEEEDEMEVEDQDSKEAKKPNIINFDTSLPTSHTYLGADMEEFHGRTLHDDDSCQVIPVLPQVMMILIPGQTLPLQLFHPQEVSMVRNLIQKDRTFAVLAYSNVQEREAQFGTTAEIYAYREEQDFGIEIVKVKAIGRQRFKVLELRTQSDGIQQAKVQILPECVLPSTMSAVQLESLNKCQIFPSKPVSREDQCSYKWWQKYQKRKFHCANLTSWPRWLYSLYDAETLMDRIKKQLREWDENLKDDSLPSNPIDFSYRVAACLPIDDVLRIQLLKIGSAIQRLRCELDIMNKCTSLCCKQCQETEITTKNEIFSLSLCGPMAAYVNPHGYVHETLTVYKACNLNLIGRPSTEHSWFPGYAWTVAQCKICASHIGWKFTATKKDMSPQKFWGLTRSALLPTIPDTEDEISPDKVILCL

Work on `Cc1ncsc1-c1ccc(CNC(=O)[C@@H]2C[C@@H](O)CN2C(=O)[C@@H](NC(=O)COCCCCCOCCOCCCCCOCC(=O)NCCNc2cccc3c2C(=O)N(C2CCC(=O)NC2=O)C3=O)C(C)(C)C)cc1` (stereo partly drawn) yielded an Activity [1] of 98%, an Activity [2] of 105% and an Activity [3] of 102%. It also gave an Activity [4] of 88%, an Activity [5] of 98% and an Activity [6] of 101%. It also gave an Activity [7] of 101%, an Activity [8] of 14% and an Activity [9] of 133%. For the same compound, the Activity [10] was 113%, the Activity [11] was 91% and the Activity [12] was 25%. For the same compound, the Activity [13] was 100%, the Activity [14] was 57% and the Activity [15] was 12%. The Activity [16] was 13%, the Activity [17] was 108% and the Activity [18] was 106%. The Activity [19] was 61%, the Activity [20] was 125% and the Activity [21] was 143%. For the same compound, the Activity [22] was 72%, the Activity [23] was 70% and the Activity [24] was “Active”. For the same compound, the Activity [25] was 95%, the Activity [26] was 103% and the Activity [27] was “inactive”. The Activity [28] was “inactive”.
